Measured values published in ChEMBL document CHEMBL1955778, “Design and synthesis of novel 7-aminoquinazoline derivatives: antitumor and anticonvulsant activities” (Bioorg Med Chem Lett, 2012).

Assays:
[1] = Growth inhibition of human 786-O cells at 10 uM relative to control; type: functional; settings: 786-0, read-out: GI
In short: (§1)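 Each cell line in a 60-line human tumour panel exposed to one 10 μM concentration. Growth inhibition percentage computed as 100 minus the percentage activity relative to control.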

OVCAR-8 = assay: Growth inhibition of human OVCAR8 cells at 10 uM relative to control; type: functional; settings: read-out: GI; in short: as §1
OVCAR-4 = assay: Growth inhibition of human OVCAR4 cells at 10 uM relative to control; type: functional; settings: read-out: GI; in short: as §1
MDA-MB-435 = assay: Growth inhibition of human MDA-MB-435 cells at 10 uM relative to control; type: functional; settings: read-out: GI; in short: as §1
SK-MEL-28 = assay: Growth inhibition of human SK-MEL-28 cells at 10 uM relative to control; type: functional; settings: read-out: GI; in short: as §1
U-251 = assay: Growth inhibition of human U251 cells at 10 uM relative to control; type: functional; settings: read-out: GI
In short: (§2)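 Single-dose screen across the 60-cell-line human tumor panel at 10 μM. Growth inhibition is reported as a percentage, taken as 100 minus the % growth relative to untreated control.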

SNB-19 = assay: Growth inhibition of human SNB19 cells at 10 uM relative to control; type: functional; settings: read-out: GI; in short: as §2
SNB-75 = assay: Growth inhibition of human SNB75 cells at 10 uM relative to control; type: functional; settings: read-out: GI; in short: as §2
SF-268 = assay: Growth inhibition of human SF268 cells at 10 uM relative to control; type: functional; settings: read-out: GI; in short: as §1
KM12 = assay: Growth inhibition of human KM12 cells at 10 uM relative to control; type: functional; settings: read-out: GI; in short: as §1
HCT-116 = assay: Growth inhibition of human HCT116 cells at 10 uM relative to control; type: functional; settings: read-out: GI; in short: as §1
HCT-15 = assay: Growth inhibition of human HCT15 cells at 10 uM relative to control; type: functional; settings: read-out: GI; in short: as §1
NCI-H522 = assay: Growth inhibition of human NCI-H522 cells at 10 uM relative to control; type: functional; settings: read-out: GI; in short: as §1
NCI-H23 = assay: Growth inhibition of human NCI-H23 cells at 10 uM relative to control; type: functional; settings: read-out: GI; in short: as §1
NCI-H226 = assay: Growth inhibition of human NCI-H226 cells at 10 uM relative to control; type: functional; settings: read-out: GI; in short: as §1
A549 = assay: Growth inhibition of human A549 cells at 10 uM relative to control; type: functional; settings: read-out: GI; in short: as §1
EKVX = assay: Growth inhibition of human EKVX cells at 10 uM relative to control; type: functional; settings: read-out: GI; in short: as §1
RPMI-8226 = assay: Growth inhibition of human RPMI8226 cells at 10 uM relative to control; type: functional; settings: read-out: GI; in short: as §1
SR = assay: Growth inhibition of human SR cells at 10 uM relative to control; type: functional; settings: read-out: GI; in short: as §2
MOLT-4 = assay: Growth inhibition of human MOLT4 cells at 10 uM relative to control; type: functional; settings: read-out: GI; in short: as §1
K562 = assay: Growth inhibition of human K562 cells at 10 uM relative to control; type: functional; settings: read-out: GI; in short: as §1
CCRF-CEM = assay: Growth inhibition of human CCRF-CEM cells at 10 uM relative to control; type: functional; settings: read-out: GI; in short: as §1
HL-60(TB) = assay: Growth inhibition of human HL-60(TB) cells at 10 uM relative to control; type: functional; settings: read-out: GI
In short: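 Single-dose screen at 10 μM across the 60-cell-line tumour panel. Percent growth inhibition = 100 minus percent growth activity relative to untreated control.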

Mus musculus [2] = species: Mus musculus; assay: Protective index, ratio of TD50 for mouse to ED50 for pentylenetetrazol-induced seizure in mouse; type: functional
In short: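 Mice. Index is TD50/ED50. TD50 is the dose causing minimal neurological toxicity in 50% of mice in the Chimney test. ED50 is the dose protecting 50% of mice against pentylenetetrazole-induced seizures. Both are estimated from testing at several doses.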

[3] = Toxicity in ip dose mouse assessed as mortality; type: organism-based; settings: in vivo
In short: (§3)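 In mice, LD50 is the dose causing 50% mortality. ED50 is the dose protecting 50% of mice against pentylenetetrazole-induced seizures. Therapeutic index = LD50/ED50.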

[4] = Therapeutic index, ratio of LD50 for mouse to ED50 for pentylenetetrazol-induced seizure in mouse; type: organism-based; settings: in vivo, read-out: Ratio LD50/ED50; in short: as §3
[5] = Neurotoxicity in ip dosed mouse assessed as impaired motor coordination administered 30 mins prior to test by chimney test; type: toxicity, organism-based; settings: in vivo
In short: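 Mice, Chimney test. TD50 is the dose that produces minimal neurological toxicity (impaired motor coordination) in 50% of animals, estimated from testing at several doses.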

Mus musculus [6] = assay: Anticonvulsant activity in ip dosed mouse assessed as protection against pentylenetetrazol-induced seizure administered 30 min prior to pentylenetetrazol-challenge measured after 60 mins; type: functional
In short: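 Mice received several doses for quantification. ED50 taken as the dose protecting 50% of mice against pentylenetetrazol-induced seizures.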

Mus musculus [7] = assay: Anticonvulsant activity in mouse assessed as protection against maximal electroshock-induced seizure at 1 mmol/kg, ip administered 30 min prior to maximal electroshock-challenge measured after 60 mins relative to control; type: functional
Mus musculus [8] = assay: Anticonvulsant activity in mouse assessed as protection against picrotoxin-induced seizure at 1 mmol/kg, ip administered 30 min prior to picrotoxin-challenge measured after 60 mins relative to control; type: functional
Mus musculus [9] = assay: Anticonvulsant activity in mouse assessed as protection against strychnine-induced seizure at 1 mmol/kg, ip administered 30 min prior to strychnine-challenge measured after 60 mins relative to control; type: functional
Mus musculus [10] = assay: Anticonvulsant activity in mouse assessed as protection against pentylenetetrazol-induced seizure at 1 mmol/kg, ip administered 30 min prior to pentylenetetrazol-challenge measured after 60 mins relative to control; type: functional
MDA-MB-468 = assay: Growth inhibition of human MDA-MB-468 cells at 10 uM relative to control; type: functional; settings: read-out: GI; in short: as §1
T47D = assay: Growth inhibition of human T47D cells at 10 uM relative to control; type: functional; settings: read-out: GI; in short: as §2
[11] = Growth inhibition of human Hs 578T cells at 10 uM relative to control; type: functional; settings: read-out: GI; in short: as §1
MDA-MB-231 = assay: Growth inhibition of human MDA-MB-231 cells at 10 uM relative to control; type: functional; settings: read-out: GI; in short: as §1
MCF7 = assay: Growth inhibition of human MCF7 cells at 10 uM relative to control; type: functional; settings: read-out: GI; in short: as §1
PC-3 = assay: Growth inhibition of human PC3 cells at 10 uM relative to control; type: functional; settings: read-out: GI; in short: as §1
UO-31 = assay: Growth inhibition of human UO31 cells at 10 uM relative to control; type: functional; settings: read-out: GI; in short: as §2
SN12C = assay: Growth inhibition of human SN12C cells at 10 uM relative to control; type: functional; settings: read-out: GI; in short: as §2
CAKI-1 = assay: Growth inhibition of human CAKI-1 cells at 10 uM relative to control; type: functional; settings: read-out: GI; in short: as §1

Cc1ccccc1-n1c(C)nc2cc(N3C(=O)CSC3c3ccccc3)ccc2c1=O (stereo unspecified)
inhibition of growth at 10 µM [1]: 3% | inhibition of growth at 10 µM (OVCAR-8): 5% | inhibition of growth at 10 µM (OVCAR-4): 3% | inhibition of growth at 10 µM (MDA-MB-435): 9.7% | inhibition of growth at 10 µM (SK-MEL-28): 5% | inhibition of growth at 10 µM (U-251): 13% | inhibition of growth at 10 µM (SNB-19): 9.7% | inhibition of growth at 10 µM (SNB-75): 19.5% | inhibition of growth at 10 µM (SF-268): 14.2% | inhibition of growth at 10 µM (KM12): 15.5% | inhibition of growth at 10 µM (HCT-116): 16% | inhibition of growth at 10 µM (HCT-15): 13.3% | inhibition of growth at 10 µM (NCI-H522): 18% | inhibition of growth at 10 µM (NCI-H23): 4.4% | inhibition of growth at 10 µM (NCI-H226): 14.3% | inhibition of growth at 10 µM (A549): 8.1% | inhibition of growth at 10 µM (EKVX): 12.8% | inhibition of growth at 10 µM (RPMI-8226): 21.4% | inhibition of growth at 10 µM (SR): 35.3% | inhibition of growth at 10 µM (MOLT-4): 46.3% | inhibition of growth at 10 µM (K562): 37.6% | inhibition of growth at 10 µM (CCRF-CEM): 31.1% | inhibition of growth at 10 µM (HL-60(TB)): 32.7% | Ratio TD50/ED50 (Mus musculus [2]): 1.06 | LD50 [3]: 1500 µmol/kg | selectivity ratio [4]: 2.13 | TD50 at 0.5 h [5]: 750 µmol/kg | ED50 (Mus musculus [6]): 700 µmol/kg | Activity (Mus musculus [7]): 100% | Activity (Mus musculus [8]): 50% | Activity (Mus musculus [9]): 0% | Activity (Mus musculus [10]): 100% | inhibition of growth at 10 µM (MDA-MB-468): 25.8% | inhibition of growth at 10 µM (T47D): 25.8% | inhibition of growth at 10 µM [11]: 6% | inhibition of growth at 10 µM (MDA-MB-231): 17.3% | inhibition of growth at 10 µM (MCF7): 21.8% | inhibition of growth at 10 µM (PC-3): 26.9% | inhibition of growth at 10 µM (UO-31): 22% | inhibition of growth at 10 µM (SN12C): 3% | inhibition of growth at 10 µM (CAKI-1): 15.6%
